Measurements taken from ChEMBL document CHEMBL5244249, “Discovery of tofacitinib derivatives as orally active antitumor agents based on the scaffold hybridization strategy” (Eur J Med Chem, 2020).
The source made the active and inactive calls. The calls are words filed in the database; no cut-off is given here.

Columns and labels:
[1] = tested on: MGC-803; test: Inhibition of colony formation in human MGC-803 cells at 2 uM incubated for 9 days by crystal violet staining based analysis relative to control; format: functional; details: MGC-803, 216 h, time 9 day
Procedure, shortened: (§1)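 Clonogenic assay: MGC-803 cells grown 9 days with 0, 1, 2 or 3 μM; colonies counted and inhibition rate calculated against untreated control; mean ± SD of three independent experiments.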

[2] = tested on: MGC-803; test: Inhibition of colony formation in human MGC-803 cells at 3 uM incubated for 9 days by crystal violet staining based analysis relative to control; format: functional; details: MGC-803, 216 h, time 9 day; procedure, shortened: as §1
[3] = tested on: MGC-803; test: Inhibition of cell migration in human MGC-803 cells incubated for 24 hrs by wound healing assay; format: functional, cell-based; details: dose 5-10 µM
Procedure, shortened: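 Wound-healing scratch assay in MGC-803 monolayers; 24 h exposure to 0, 5, 7.5 or 10 μM; migration quantified; three independent experiments, mean ± SD.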

[4] = tested on: MGC-803; test: Induction of apoptosis in human MGC-803 cells assessed as nuclear fragmentation at 5 to 10 uM incubated for 24 hrs by Hoechst 33342 staining based fluorescence microscopic analysis; format: functional, cell-based; details: dose 5-10 µM
Procedure, shortened: (§2)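 MGC-803 cells treated at 0, 5, 7.5 and 10 μM; cell morphology and nuclear morphology (fragmentation, condensation) examined by staining and imaging; three independent experiments, mean ± SD.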

[5] = tested on: MGC-803; test: Induction of apoptosis in human MGC-803 cells assessed as nuclear condensation at 5 to 10 uM incubated for 24 hrs by Hoechst 33342 staining based fluorescence microscopic analysis; format: functional, cell-based; details: dose 5-10 µM; procedure, shortened: as §2
[6] = tested on: MGC-803; test: Induction of apoptosis in human MGC-803 cells assessed as late apoptotic cells at 5 uM incubated for 24 hrs by Annexin V-FITC/PI staining based flow cytometric analysis (reference value: 3.8 %); format: functional
[7] = tested on: MGC-803; test: Induction of apoptosis in human MGC-803 cells assessed as early apoptotic cells at 7.5 uM incubated for 24 hrs by Annexin V-FITC/PI staining based flow cytometric analysis (reference value: 3.9 %); format: functional
[8] = tested on: MGC-803; test: Induction of apoptosis in human MGC-803 cells assessed as necrotic cells at 7.5 uM incubated for 24 hrs by Annexin V-FITC/PI staining based flow cytometric analysis (reference value: 2.0 %); format: functional
[9] = tested on: MGC-803; test: Induction of apoptosis in human MGC-803 cells assessed as late apoptotic cells at 10 uM incubated for 24 hrs by Annexin V-FITC/PI staining based flow cytometric analysis (reference value: 3.8 %); format: functional
[10] = tested on: MGC-803; test: Induction of apoptosis in human MGC-803 cells assessed as necrotic cells at 10 uM incubated for 24 hrs by Annexin V-FITC/PI staining based flow cytometric analysis (reference value: 2.0 %); format: functional
[11] = tested on: MGC-803; test: Induction of apoptosis in human MGC-803 cells assessed as necrotic cells at 5 uM incubated for 48 hrs by Annexin V-FITC/PI staining based flow cytometric analysis (reference value: 0.3 %); format: functional
[12] = tested on: MGC-803; test: Induction of apoptosis in human MGC-803 cells assessed as early apoptotic cells at 10 uM incubated for 48 hrs by Annexin V-FITC/PI staining based flow cytometric analysis (reference value: 2.5 %); format: functional
[13] = tested on: MGC-803; test: Induction of apoptosis in human MGC-803 cells assessed as late apoptotic cells at 10 uM incubated for 48 hrs by Annexin V-FITC/PI staining based flow cytometric analysis (reference value: 0.5 %); format: functional
[14] = tested on: MGC-803; test: Induction of apoptosis in human MGC-803 cells assessed as total apoptotic cells at 10 uM incubated for 24 hrs by Annexin V-FITC/PI staining based flow cytometric analysis (reference value: 7.7 %); format: functional
[15] = tested on: MGC-803; test: Cell cycle arrest in human MGC-803 cells assessed as S phase cells at 10 uM incubated for 24 hrs by RNase/PI staining based flow cytometric analysis (reference value: 27.1%); format: functional
[16] = tested on: MGC-803; test: Cell cycle arrest in human MGC-803 cells assessed as G2/M phase cells at 10 uM incubated for 24 hrs by RNase/PI staining based flow cytometric analysis (reference value: 15.11%); format: functional
[17] = tested on: MGC-803; test: Induction of mitochondrial dysfunction in human MGC-803 cells assessed as increase in green fluorescence intensity at 5 uM incubated for 24 hrs by JC-1 staining based fluorescence microscopic analysis (reference value: 9.9%); format: functional
[18] = tested on: MGC-803; test: Induction of mitochondrial dysfunction in human MGC-803 cells assessed as increase in green fluorescence intensity at 10 uM incubated for 24 hrs by JC-1 staining based fluorescence microscopic analysis (reference value: 9.9%); format: functional
[19] = tested on: MGC-803; test: Induction of apoptosis in human MGC-803 cells assessed as decrease in Mcl-1 protein expression at 5 to 10 uM incubated for 24 hrs by Western blot analysis; format: functional, cell-based; details: dose 5-10 µM
Procedure, shortened: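 After 24 h exposure of MGC-803 cells, Bcl-2, Mcl-1, Bax and cytochrome c release assessed by Western blot with band quantitation; mean ± SD from three independent experiments.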

[20] = tested on: MGC-803; test: Induction of mitochondrial dysfunction in human MGC-803 cells assessed as upregulation of cleaved caspase-3 expression at 5 to 10 uM incubated for 24 hrs by Western blot analysis; format: functional, cell-based; details: dose 5-10 µM
Procedure, shortened: (§3)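 Western blot of caspase 9, 3, 7, PARP and γH2A.X in MGC-803 lysates after 24 h exposure to 5, 7.5 or 10 μM; band quantitation; mean ± SD from three independent experiments.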

[21] = tested on: MGC-803; test: Induction of mitochondrial dysfunction in human MGC-803 cells assessed as downregulation of procaspase-7 expression at 5 to 10 uM incubated for 24 hrs by Western blot analysis; format: functional, cell-based; details: dose 5-10 µM; procedure, shortened: as §3
[22] = Activation of MAPK pathway in human MGC-803 cells assessed as change in ERK1/2 total expression at 5 to 10 uM incubated for 24 hrs by Western blot analysis; format: cell-based; details: dose 5-10 µM
[23] = Activation of MAPK pathway in human MGC-803 cells assessed as change in p38 total expression at 5 to 10 uM incubated for 24 hrs by Western blot analysis; format: cell-based; details: dose 5-10 µM
[24] = Activation of MAPK pathway in human MGC-803 cells assessed as change in Erk5 total expression at 5 to 10 uM incubated for 24 hrs by Western blot analysis; format: cell-based; details: dose 5-10 µM
[25] = Activation of MAPK pathway in human MGC-803 cells assessed as increase in phosphorylated p38 expression at 5 to 10 uM incubated for 24 hrs by Western blot analysis; format: cell-based; details: filed as activator, dose 5-10 µM
[26] = Toxicity in SCID mouse xenografted with human MGC-803 cells assessed as effect on body weight at 12.5 to 25 mg/kg, IG administered for 21 days; format: organism-based; details: in vivo, po, 504 h, dose 12.5-25 mg/kg, time 21 day
Procedure, shortened: (§4)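 SCID mice bearing subcutaneous MGC-803 xenografts (right side) dosed with 12.5 or 25 mg/kg over 21 days, 0.5% CMC-Na vehicle as control; body weight and tumor size monitored periodically; major organs examined histopathologically at end; means ± SD.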

[27] = Toxicity in SCID mouse xenografted with human MGC-803 cells assessed as effect on spleen at 12.5 to 25 mg/kg, IG administered for 21 days by H&E staining based histopathological analysis; format: organism-based; details: in vivo, po, 504 h, dose 12.5-25 mg/kg, time 21 day; procedure, shortened: as §4
[28] = Toxicity in SCID mouse xenografted with human MGC-803 cells assessed as effect on kidney at 12.5 to 25 mg/kg, IG administered for 21 days by H&E staining based histopathological analysis; format: organism-based; details: in vivo, po, 504 h, dose 12.5-25 mg/kg, time 21 day; procedure, shortened: as §4

In the case of `Cc1cc(N2CC[C@@H](C)[C@@H](N(C)c3ncnc4[nH]ccc34)C2)n2nc(SCc3ccc(C(F)(F)F)cc3)nc2n1`, the inhibition at 2 µM [1] is reported as 54%, the inhibition at 3 µM [2] is reported as 73% and the inhibition [3] is reported as “Dose-Dependent Effect”. The Activity [4] was “Active”, the Activity [5] was “Active” and the Activity [6] was 8.8%. The Activity [7] was 11.5%, the Activity [8] was 3.5% and the Activity [9] was 28%. The Activity [10] was 2.2%, the Activity [11] was 0.9% and the Activity [12] was 4.9%. It also gave an Activity [13] of 77.2%, an Activity [14] of 40.7% and an Activity [15] of 28.14%. It also gave an Activity [16] of 12.82%, an Activity [17] of 27.7% and an Activity [18] of 49.1%. For the same compound, the Activity [19] was “Active”, the Activity [20] was “Active” and the Activity [21] was “Active”. The Activity [22] was “inactive”, the Activity [23] was “inactive” and the Activity [24] was “inactive”. The Activity [25] was “Active”, the Activity [26] was “Non-Toxic” and the Activity [27] was “Non-Toxic”. For the same compound, the Activity [28] was “Non-Toxic”.
